Experimental findings from PubChem BioAssay AID2527 (Broad Institute, 2010) are described below.

Molecules are shown by their SMILES. Calls of active or inactive are those of the source.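 Rule for the calls: active = at 30 µM dose, two-repeat average suppression of induced P-selectin signal exceeds 50%; inactive = average suppression 50% or lower.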

In the assay the test system is platelets, A23187-induced P-selectin, flow cytometry. The experiment in a line: calcium ionophore platelet activation inhibition – cell-based, fluorescence, flow cytometry, platelets, selectivity assay, confirmation (AID 2527). The note with it: at 30 µM; active compounds read high. A digest of the protocol: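 System: stimulated platelets; schedule: 20 min compound, 15 min A23187, 20 min stain; signal: flow cytometry, PE anti-P-selectin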

Consider `O=C(Nc1cccc(NC(=O)c2ccccc2Cl)c1)c1ccco1`, for which the inhibition is 5.95% (inactive). With `CCCC(=O)Nc1cccc(NC(=O)c2ccccc2Br)c1` the figure was 3.45% (inactive).
